Consider one molecule from ChEMBL document CHEMBL1629563, “Pharmacokinetic and safety evaluation of BILR 355, a second-generation nonnucleoside reverse transcriptase inhibitor, in healthy volunteers” (Antimicrob Agents Chemother, 2008).

The term Cmax denotes the highest concentration seen after dosing.

Holding throughout (conditions): in vivo
Data set [1] is described as follows: Cmax in healthy human at 50 mg, po administered as single dose coadministered with 100 mg of ritonavir by high-pressure liquid chromatography-tandem mass spectrometry/mass spectrometry method. It counts as ADME, organism-based. More on the design: dose 50 mg, route oral. A digest of the protocol:
(§1)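 Healthy male volunteers, fasted overnight, got one oral dose of BILR 355 in PEG solution with 200 ml water. Ritonavir 100 mg was given 10 h before and again with the dose. Plasma was sampled (EDTA) from predose to 144 h and assayed by validated LC-MS/MS. Cmax and Vz/F came from noncompartmental analysis. Vss/F = CL/F·(MRTp.o. − 1/Ka), with Ka from compartmental modelling.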

In data set [2] the test system is Homo sapiens. Put plainly: Toxicity in healthy human assessed as occurrence of migraine at 25 mg, po administered as single dose relative to control. It counts as organism-based.
Data set [3] deals with Homo sapiens. Put plainly: Toxicity in healthy human assessed as occurrence of vomiting at 50 mg, po administered as single dose relative to control. It counts as organism-based.
Data set [4] has as its system Homo sapiens. Description: Toxicity in healthy human assessed as occurrence of maculopapular rash at 12.5 mg, po administered as single dose coadministered with 100 mg of ritonavir. The format is organism-based.
Data set [5] in a line: Cmax in healthy human at 62.5 mg, po administered as single dose coadministered with 100 mg of ritonavir by high-pressure liquid chromatography-tandem mass spectrometry/mass spectrometry method. The format is ADME, organism-based. More on the design: dose 62.5 mg, route oral. A digest of the protocol:
as §1

Data set [6] has as its system Homo sapiens. Description: Ratio of Cmax in human at 25 mg, po in presence of 100 mg of ritonavir to Cmax in human at 25 mg, po. It counts as ADME, organism-based.

For `CCN1c2ncc(CCOc3cc[n+]([O-])c4ccccc34)cc2C(=O)N(C)c2cccnc21` [BILR 355], the values for the Cmax in data set [1] and in data set [5] were 468 ng/mL and 653 ng/mL, respectively. Besides, the Activity in data set [2], in data set [3] and in data set [4] was 0% throughout. Besides, the Ratio in data set [6] amounted to 5.4.
